pKi: −log10 of the molar value.

One assay concerns the target T1, Interstitial collagenase (Homo sapiens, UniProt P03956).
T1 sequence (P03956 whole entry): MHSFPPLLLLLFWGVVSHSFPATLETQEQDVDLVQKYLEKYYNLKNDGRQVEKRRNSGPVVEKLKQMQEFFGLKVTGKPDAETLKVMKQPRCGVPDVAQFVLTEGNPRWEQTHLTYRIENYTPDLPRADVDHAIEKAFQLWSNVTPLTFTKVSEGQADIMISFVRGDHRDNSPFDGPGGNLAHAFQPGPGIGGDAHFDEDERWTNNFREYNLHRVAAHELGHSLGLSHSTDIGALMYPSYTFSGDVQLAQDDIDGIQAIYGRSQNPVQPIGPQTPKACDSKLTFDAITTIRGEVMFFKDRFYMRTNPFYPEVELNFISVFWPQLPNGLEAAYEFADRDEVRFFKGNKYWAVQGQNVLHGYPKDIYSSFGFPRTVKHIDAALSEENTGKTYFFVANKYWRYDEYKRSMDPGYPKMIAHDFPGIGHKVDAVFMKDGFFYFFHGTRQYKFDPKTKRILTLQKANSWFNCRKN
Kind of assay: Inhibition of MMP1 (unknown origin)-mediated Mca-Pro-Leu-Gly-Leu-Dpa-Ala-Arg-NH2 by fluorimetric assay. The gist of the method: (§1)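 Activity read fluorimetrically; values reported as inhibition constants (Ki). The same assay format was used for each of MMP-1, -7, -8 and -13.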

Assay [1] deals with Macrophage metalloelastase (Homo sapiens, UniProt P39900). As to the kind of experiment: Inhibition of MMP12 (unknown origin)-mediated Mca-Pro-Leu-Gly-Leu-Dpa-Ala-Arg-NH2 by fluorimetric assay.
The next assay addresses T2, Matrilysin (Homo sapiens, UniProt P09237).
T2 sequence (P09237 whole entry): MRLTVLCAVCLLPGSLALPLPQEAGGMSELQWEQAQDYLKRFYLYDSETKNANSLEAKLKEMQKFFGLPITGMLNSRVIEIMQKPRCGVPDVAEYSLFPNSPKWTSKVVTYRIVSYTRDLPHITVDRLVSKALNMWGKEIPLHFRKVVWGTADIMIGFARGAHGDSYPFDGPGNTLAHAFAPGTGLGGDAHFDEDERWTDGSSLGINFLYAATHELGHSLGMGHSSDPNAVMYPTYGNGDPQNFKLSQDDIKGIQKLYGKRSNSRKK
Kind of assay: Inhibition of MMP7 (unknown origin)-mediated Mca-Pro-Leu-Gly-Leu-Dpa-Ala-Arg-NH2 by fluorimetric assay. In short, it runs like this:
as §1

Another assay deals with Neutrophil collagenase (Homo sapiens, UniProt P22894). Kind of assay: Inhibition of MMP8 (unknown origin)-mediated Mca-Pro-Leu-Gly-Leu-Dpa-Ala-Arg-NH2 by fluorimetric assay. The gist of the method:
as §1

Another assay has as its target Collagenase 3 (Homo sapiens, UniProt P45452). As to the kind of experiment: Inhibition of MMP13 (unknown origin)-mediated Mca-Pro-Leu-Gly-Leu-Dpa-Ala-Arg-NH2 by fluorimetric assay. In short, it runs like this: as §1

Sequence of Macrophage metalloelastase (P39900 whole entry): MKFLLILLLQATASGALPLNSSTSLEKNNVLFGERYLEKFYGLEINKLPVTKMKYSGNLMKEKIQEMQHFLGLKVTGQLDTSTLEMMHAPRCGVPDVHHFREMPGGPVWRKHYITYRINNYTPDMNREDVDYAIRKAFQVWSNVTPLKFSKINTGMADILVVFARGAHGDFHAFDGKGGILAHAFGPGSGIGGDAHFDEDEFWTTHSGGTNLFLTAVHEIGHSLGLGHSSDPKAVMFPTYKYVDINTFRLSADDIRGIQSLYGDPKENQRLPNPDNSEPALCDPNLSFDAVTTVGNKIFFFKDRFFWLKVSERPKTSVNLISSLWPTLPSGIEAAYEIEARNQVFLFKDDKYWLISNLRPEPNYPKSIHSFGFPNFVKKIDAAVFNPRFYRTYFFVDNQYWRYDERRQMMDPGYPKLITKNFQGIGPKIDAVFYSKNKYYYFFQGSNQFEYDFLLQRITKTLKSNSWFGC
Sequence of Neutrophil collagenase (P22894 whole entry): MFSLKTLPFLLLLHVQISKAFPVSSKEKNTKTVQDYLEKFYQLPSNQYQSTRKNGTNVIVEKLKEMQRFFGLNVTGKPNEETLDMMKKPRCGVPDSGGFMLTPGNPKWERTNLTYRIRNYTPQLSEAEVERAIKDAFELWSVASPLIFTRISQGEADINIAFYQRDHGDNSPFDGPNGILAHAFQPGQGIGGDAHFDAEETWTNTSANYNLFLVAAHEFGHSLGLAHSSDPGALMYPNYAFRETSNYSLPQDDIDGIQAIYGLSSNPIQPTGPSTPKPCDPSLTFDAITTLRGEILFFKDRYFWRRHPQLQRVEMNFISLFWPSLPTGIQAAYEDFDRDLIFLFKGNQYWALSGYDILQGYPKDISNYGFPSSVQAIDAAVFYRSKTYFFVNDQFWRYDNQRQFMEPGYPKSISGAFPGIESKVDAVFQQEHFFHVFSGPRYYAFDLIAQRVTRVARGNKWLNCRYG

Broadly, the pKi is the negative decadic logarithm of the Ki, by convention in mol/L. A high value points to a low Ki. Take `O=C(O)CNS(=O)(=O)c1ccc(-c2ccccc2)cc1`: the pKi on Interstitial collagenase is 6.44; in assay [1], 4.74.

As to `O=C(CNS(=O)(=O)c1ccccc1)NO`, the pKi on Interstitial collagenase is 5.47; on Matrilysin it was 5.40; on Neutrophil collagenase, 6.62; at Collagenase 3, 7.38; in assay [1], 7.21.

With `O=C(CNS(=O)(=O)CCc1ccccc1)NO`, the negative logarithm of the Ki (pKi) is 5.24 at Interstitial collagenase; 4.97 at Matrilysin; 7.12 at Neutrophil collagenase; 7.31 at Collagenase 3; 7.64 in assay [1].

In the case of `O=C(NO)[C@H]1CCCN1S(=O)(=O)CCc1ccccc1`, the pKi on Interstitial collagenase is 5.74; at Matrilysin, 5.15; on Neutrophil collagenase it was 7.37; at Collagenase 3 it was 7.85; in assay [1], 7.80.

Take `COc1ccc(CCS(=O)(=O)NCC(=O)NO)cc1`: the pKi on Neutrophil collagenase was 7.85; on Collagenase 3, 7.92; in assay [1], 8.00.

As for `COc1ccc(CCS(=O)(=O)N2CCC[C@H]2C(=O)NO)cc1`, the negative logarithm of the Ki (pKi) at Neutrophil collagenase is 8.40; on Collagenase 3 it was 9.00; in assay [1], 9.00.

Regarding `O=C(CNS(=O)(=O)CCc1ccc(Oc2ccccc2)cc1)NO`, the pKi at Neutrophil collagenase is 7.49; at Collagenase 3, 7.72; in assay [1], 8.00.

On to `O=C(NO)[C@H]1CCCN1S(=O)(=O)CCc1ccc(Oc2ccccc2)cc1`, for which the figures for the negative logarithm of the Ki (pKi) (on Neutrophil collagenase; on Collagenase 3; in assay [1]) were 7.01, 8.00 and 8.30, respectively.

For `O=C(O)CNS(=O)(=O)CCc1ccc(-c2ccccc2)cc1`, the pKi was 8.15 on Neutrophil collagenase, 8.30 at Collagenase 3 and 8.15 in assay [1].

Consider `O=C(CNS(=O)(=O)CCc1ccc2c(c1)OCO2)NO`, for which the negative logarithm of the Ki (pKi) on Interstitial collagenase was 4.71; on Matrilysin it was 4.73; at Neutrophil collagenase, 7.70; on Collagenase 3 it was 7.46; in assay [1], 7.82.

Turning to `O=C(NO)[C@@H]1CCCN1S(=O)(=O)CCc1ccc2c(c1)OCO2`, the pKi on Interstitial collagenase is 5.15; on Matrilysin, 5.22; at Neutrophil collagenase it was 7.89; at Collagenase 3, 8.00; in assay [1] it was 8.30.

With `O=C(CNS(=O)(=O)CCc1ccc(Cl)s1)NO`, the negative-log Ki (pKi) at Neutrophil collagenase is 7.43; at Collagenase 3, 8.22; in assay [1], 8.22.

As to `O=C(O)CNS(=O)(=O)CCc1ccc(Cl)s1`, the results for the pKi (at Neutrophil collagenase; on Collagenase 3; in assay [1]) were 6.44, 6.49 and 6.57, respectively.

For `O=C(NO)[C@@H]1CCCN1S(=O)(=O)CCc1ccc(Cl)s1`, the negative-log Ki (pKi) on Neutrophil collagenase is 8.22; on Collagenase 3 it was 8.52; in assay [1], 8.05.

Consider `O=C(O)[C@@H]1CCCN1S(=O)(=O)c1ccc(Cl)s1`, for which the pKi at Neutrophil collagenase was 6.56; at Collagenase 3, 6.76; in assay [1], 6.17.

Take `O=C(CNS(=O)(=O)c1ccc(-c2ccccc2)cc1)NO`: the negative-log Ki (pKi) was 6.44 at Interstitial collagenase; 5.30 at Matrilysin; 8.05 at Neutrophil collagenase; 8.70 at Collagenase 3; 8.70 in assay [1].

Take `COc1ccc(S(=O)(=O)NCC(=O)NO)cc1`: the pKi on Matrilysin was 5.40; in assay [1] it was 7.70.

In the case of `O=C(NO)C1CCCN1S(=O)(=O)CCc1ccc(-c2ccccc2)cc1` (single isomer, unassigned), the negative-log Ki (pKi) is 8.52 on Neutrophil collagenase, 9.00 on Collagenase 3 and 8.70 in assay [1].

Source of the values: ChEMBL document CHEMBL2384938, “Discovery of a New Class of Potent MMP Inhibitors by Structure-Based Optimization of the Arylsulfonamide Scaffold” (ACS Med Chem Lett, 2013).
